Measurements published in ChEMBL document CHEMBL4699593, “Identification of 2,4-Disubstituted Imidazopyridines as Hemozoin Formation Inhibitors with Fast-Killing Kinetics and In Vivo Efficacy in the Plasmodium falciparum NSG Mouse Model” (J Med Chem, 2020).
Values after ≈ are worked out from the molar mass of the structure shown. Active and inactive are the calls of the source. The calls are words filed in the database; no cut-off is given here.

How the values were obtained:
Plasmodium falciparum [1] = assay: Antimalarial activity against asexual ring stage of Plasmodium falciparum NF54 measured after 24 hrs by [3H]hypoxanthine incorporation assay; assay type: functional, organism-based
Summary of the method: (§1)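 Tested on a synchronized asexual blood-stage culture of P. falciparum, with IC50 determined separately for the ring and the schizont stage.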

[2] = Terminal half life in Balb/C mouse at 2 mg/kg, iv by LC-MS/MS analysis; assay type: ADME, organism-based; conditions: in vivo, read-out: beta t1/2 (converted)
Summary of the method: (§2)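 Healthy Balb/c mice were given the compound i.v. or orally. Parameters come from non-compartmental analysis: AUC from 0 h to t_last, blood clearance, volume at steady state, terminal half-life, Tmax. Oral bioavailability F is derived from the i.v. and p.o. data.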

[3] = Cmax in Plasmodium falciparum 3D70087/N9 infected NSG mouse at 100 mg/kg, po by LC-MS/MS analysis; assay type: ADME, organism-based; design: route oral, dose 100 mg/kg; conditions: in vivo
Summary of the method: (§3)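 Oral (PO) dosing of NSG (NODscidIL2Rγnull) mice infected with P. falciparum. Cmax and AUC0–24 are taken from the infected-mouse PK analysis and are also expressed divided by dose.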

Plasmodium falciparum [4] = assay: Antiplasmodial activity against early ring-stage synchronized Plasmodium falciparum assessed as increase in free heme after 32 hrs by Giemsa-staining based haemocytometric counting method; assay type: functional, organism-based
Summary of the method: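 Whole-parasite cell fractionation assay run as a dose response. Free heme and hemozoin were measured intracellularly across increasing compound concentrations.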

[5] = Dose normalized Cmax in Balb/c mouse at 20 mg/kg, po by LC-MS/MS analysis; assay type: ADME, organism-based; conditions: in vivo
Summary of the method: (§4)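 Healthy Balb/c mice dosed i.v. or orally. Parameters come from non-compartmental analysis of compound concentration over time. […] Clearance is blood clearance (CL_b).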

Plasmodium falciparum [6] = assay: Antiplasmodial activity against multidrug-sensitive asexual blood stage Plasmodium falciparum NF54 strain assessed as reduction in parasite growth after 72 hrs by NBT reagent based LDH assay; assay type: functional, organism-based; conditions: NF54, 72 h
[7] = Tmax in Plasmodium falciparum 3D70087/N9 infected NSG mouse at 15 mg/kg, po by LC-MS/MS analysis; assay type: ADME, organism-based; conditions: in vivo
Summary of the method: (§5)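 P. falciparum-infected NSG mice received escalating single oral doses of 1.5, 5, 15, 50 and 100 mg/kg.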

[8] = Clearance in Balb/C mouse blood at 2 mg/kg, iv by LC-MS/MS analysis; assay type: ADME, organism-based; conditions: whole blood; summary of the method: as §4
[9] = Dose normalized AUC (0 to 24 hrs) in Plasmodium falciparum 3D70087/N9 infected NSG mouse at 15 mg/kg, po by LC-MS/MS analysis; assay type: ADME, organism-based; conditions: in vivo; summary of the method: as §3
[10] = Cmax in Balb/C mouse at 2 mg/kg, iv by LC-MS/MS analysis; assay type: ADME, organism-based; design: route intravenous, dose 2 mg/kg; conditions: in vivo; summary of the method: as §4
Plasmodium falciparum [11] = assay: Antimalarial activity against asexual blood stage Plasmodium falciparum assessed as time required to show 99.9% reduction of parasitemia at 10 times IC50; assay type: functional
[12] = Tmax in Balb/C mouse at 20 mg/kg, po by LC-MS/MS analysis; assay type: ADME, organism-based; conditions: in vivo; summary of the method: as §2
[13] = Ratio of unbound average drug concentration in Balb/c mouse at 20 mg/kg, po measured at 24 hrs to IC50 for antiplasmodial activity against multidrug-sensitive Plasmodium falciparum NF54 asexual blood stage assessed as reduction in parasite growth after 72 hrs by LDH assay; assay type: organism-based; conditions: in vivo
[14] = Drug metabolism in mouse blood assessed as oxidation and glucuronidation by LC-MS/MS analysis; assay type: ADME, tissue-based
Plasmodium falciparum [15] = assay: Antimalarial activity against asexual blood stage Plasmodium falciparum assessed as reduction in parasitemia by measuring log parasite reduction ratio at 10 times IC50; assay type: functional
[16] = Dose normalized Cmax in Plasmodium falciparum 3D70087/N9 infected NSG mouse at 50 mg/kg, po by LC-MS/MS analysis; assay type: ADME, organism-based; conditions: in vivo; summary of the method: as §5
[17] = Dose normalized AUC (0 to 24 hrs) in Plasmodium falciparum 3D70087/N9 infected NSG mouse at 5 mg/kg, po by LC-MS/MS analysis; assay type: ADME, organism-based; conditions: in vivo; summary of the method: as §3
[18] = Aqueous solubility of compound in phosphate buffer saline at pH 6.5 incubated for 20 hrs under shaking condition by shake-flask method based HPLC-DAD analysis; assay type: physicochemical; conditions: phosphate buffered saline
Summary of the method: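 Equilibrium aqueous solubility was measured at pH 6.5 using a miniaturized shake-flask method.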

Plasmodium falciparum [19] = assay: Antimalarial activity against asexual schizont stage of Plasmodium falciparum NF54 measured after 24 hrs by [3H]hypoxanthine incorporation assay; assay type: functional, organism-based; summary of the method: as §1
[20] = Dose normalized AUC (0 to 24 hrs) in Plasmodium falciparum 3D70087/N9 infected NSG mouse at 50 mg/kg, po by LC-MS/MS analysis; assay type: ADME, organism-based; conditions: in vivo; summary of the method: as §3
[21] = Lipophilicity, log D of compound at pH 6; assay type: physicochemical; conditions: buffer
[22] = Selectivity index, ratio of CC50 for cytotoxicity against CHO cells assessed as reduction in cell viability to IC50 for antiplasmodial activity against multidrug-sensitive Plasmodium falciparum NF54 assessed as reduction in parasite growth; assay type: toxicity, cell-based; conditions: hamster, read-out: Ratio CC50/IC50
[23] = Cmax in Balb/C mouse at 20 mg/kg, po by LC-MS/MS analysis; assay type: ADME, organism-based; design: route oral, dose 20 mg/kg; conditions: in vivo; summary of the method: as §4
Hemozoin = assay: Inhibition of beta-hematin formation assessed as reduction in hemozoin formation incubated for 5 hrs by NP40 detergent-mediated assay
Summary of the method: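 Synthetic hemozoin (β-hematin) formation is driven by the detergent Nonidet P-40. Pyridine is then added to detect unreacted hematin. IC50 is derived from this read-out.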

[24] = Dose normalized Cmax in Plasmodium falciparum 3D70087/N9 infected NSG mouse at 5 mg/kg, po by LC-MS/MS analysis; assay type: ADME, organism-based; conditions: in vivo; summary of the method: as §5
[25] = Terminal half life in Balb/C mouse at 20 mg/kg, po by LC-MS/MS analysis; assay type: ADME, organism-based; conditions: in vivo, read-out: beta t1/2 (converted); summary of the method: as §2
[26] = Dose normalized Cmax in Plasmodium falciparum 3D70087/N9 infected NSG mouse at 200 mg/kg, po by LC-MS/MS analysis; assay type: ADME, organism-based; conditions: in vivo; summary of the method: as §3
[27] = AUC (0 to t) in Balb/C mouse at 20 mg/kg, po by LC-MS/MS analysis; assay type: ADME, organism-based; design: dose 20 mg/kg; conditions: in vivo; summary of the method: as §4
[28] = Cmax in Plasmodium falciparum 3D70087/N9 infected NSG mouse at 200 mg/kg, po by LC-MS/MS analysis; assay type: ADME, organism-based; design: route oral, dose 200 mg/kg; conditions: in vivo; summary of the method: as §3
[29] = Dose normalized Cmax in Plasmodium falciparum 3D70087/N9 infected NSG mouse at 15 mg/kg, po by LC-MS/MS analysis; assay type: ADME, organism-based; conditions: in vivo; summary of the method: as §3
[30] = Cmax in Plasmodium falciparum 3D70087/N9 infected NSG mouse at 5 mg/kg, po by LC-MS/MS analysis; assay type: ADME, organism-based; design: route oral, dose 5 mg/kg; conditions: in vivo; summary of the method: as §3
hERG = assay: Selectivity index, ratio of IC50 for inhibition of human ERG by patch clamp method to IC50 for antiplasmodial activity against multidrug-sensitive asexual blood stage Plasmodium falciparum NF54; assay type: toxicity; conditions: read-out: Ratio IC50
[31] = AUC (0 to 24 hrs) in Plasmodium falciparum 3D70087/N9 infected NSG mouse at 15 mg/kg, po by LC-MS/MS analysis; assay type: ADME, organism-based; design: time < 24 hr, route oral, dose 15 mg/kg; conditions: in vivo; summary of the method: as §3
[32] = Drug recovery in mouse urine by LC-MS/MS analysis; assay type: ADME, tissue-based; conditions: in vivo

With `CN1CCN(CC2CCN(c3nccc4[nH]c(-c5cc(F)cc(F)c5)nc34)CC2)CC1` as the compound, how does the IC50 (Plasmodium falciparum [1]) read?
The IC50 was 27 nM.

What about the half-life [2] of the same compound?
Its half-life is 23.1 h.

And the Cmax [3]?
Its Cmax is 6680 nM.

And the Activity (Plasmodium falciparum [4])?
The Activity was “inactive”.

And the Cmax/dose [5]?
The Cmax/dose was 0.08 µM·kg/mg.

And the IC50 (Plasmodium falciparum [6])?
Its IC50 is 23 nM.

What about the Tmax [7] of the same compound?
Its Tmax is 6 h.

And the clearance [8]?
The clearance was 20.2 mL/min/kg.

And the AUC/dose [9]?
Its AUC/dose is 65 µM·kg·min/mg.

And the Cmax [10]?
Its Cmax is 600 nM.

And the Time (Plasmodium falciparum [11])?
Its Time is 31 h.

And the Tmax [12]?
Its Tmax is 1.7 h.

What about the Ratio [13] of the same compound?
The Ratio was 4.5.

And the Drug metabolism [14]?
The Drug metabolism was “Metabolite_Detected”.

What about the Ratio (Plasmodium falciparum [15]) of the same compound?
The Ratio was 4.9.

And the Cmax/dose [16]?
Its Cmax/dose is 0.06 µM·kg/mg.

What about the AUC/dose [17] of the same compound?
Its AUC/dose is 34 µM·kg·min/mg.

And the solubility thermodynamic at 20 h [18]?
Its solubility thermodynamic at 20 h is 200 µM (≈ 85.3 µg/mL).

What about the IC50 (Plasmodium falciparum [19]) of the same compound?
Its IC50 is 60 nM.

And the AUC/dose [20]?
Its AUC/dose is 57 µM·kg·min/mg.

And the logD [21]?
Its logD is 0.4.

And the selectivity ratio [22]?
Its selectivity ratio is 1040.

And the Cmax [23]?
Its Cmax is 1500 nM.

And the IC50 (Hemozoin)?
Its IC50 is 24000 nM.

And the Cmax/dose [24]?
Its Cmax/dose is 0.03 µM·kg/mg.

What about the half-life [25] of the same compound?
The half-life was 32.7 h.

What about the Cmax/dose [26] of the same compound?
The Cmax/dose was 0.06 µM·kg/mg.

What about the AUCt [27] of the same compound?
The AUCt was 20 µM·h.

And the Cmax [28]?
Its Cmax is 2840 nM.

What about the Cmax/dose [29] of the same compound?
The Cmax/dose was 0.05 µM·kg/mg.

What about the Cmax [30] of the same compound?
The Cmax was 130 nM.

And the selectivity ratio (hERG)?
The selectivity ratio was over 1300.

And the AUC [31]?
The AUC was 969 µM·min.

And the Drug recovery [32]?
The Drug recovery was “Active”.
